Most compounds without a hit are left out; they make up all but 9.8% or so of the library.
Lmaj promast – reduces viability of Leishmania major promastigotes. inhibition, % at 10 µM. resazurin fluorescence viability. 200,000 tested, 9% active; in the data active = inhibition above about 50%;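 also: promastigotes grown with compound for 44 hours at 28 °C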
PMI act – increases human mannose-6-phosphate isomerase activity; P34949; purified human PMI, coupled resazurin fluorescence, 20 min; active compounds read high; 1 = vehicle control, 0 substrate-free wells; activation factor at 20 µM; 190,000 tested, 0.005% active;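 active = activation factor of 2 or more at 20 µM, relative to plate controls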
Rad51 HR inh – Rad51 (human) homologous recombination inhibition | hRad51 DNA strand exchange, fluorescence dequenching | inhibition, % at 10 µM | AID 1385 | 200,000 tested, 0.085% active | Q06609;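 active = inhibition above 40% at the single screening dose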;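 also: 0% = DMSO control wells and 100% = blanks with heterologous ssDNA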
Target sequence (Q06609 whole entry, looked up): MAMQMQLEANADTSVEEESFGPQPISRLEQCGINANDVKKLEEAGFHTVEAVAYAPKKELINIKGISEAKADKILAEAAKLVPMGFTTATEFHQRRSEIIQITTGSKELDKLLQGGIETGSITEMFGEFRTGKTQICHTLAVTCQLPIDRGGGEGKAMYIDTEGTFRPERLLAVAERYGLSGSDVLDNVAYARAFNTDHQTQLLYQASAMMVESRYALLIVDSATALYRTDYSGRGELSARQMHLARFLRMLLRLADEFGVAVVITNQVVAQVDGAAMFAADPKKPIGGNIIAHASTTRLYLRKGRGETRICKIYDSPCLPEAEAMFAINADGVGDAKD
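Test system: preformed human Rad51 ssDNA filaments; also added: Donor/quencher-labelled 47-bp dsDNA substrate; doses: 10 µM final, single point; times: 37 °C 15-min filament assembly, 30-min compound preincubation, 15-min exchange; detection: FRET fluorescence dequenching, excitation 485 nm, emission 520 nm; read-out basis: Fluorescence-based percent inhibition, control- and blank-normalised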
PMI act satM6P – increases human PMI activity with near-saturating mannose 6-phosphate. activation factor at 20 µM. coupled PMI enzyme assay, resazurin fluorescence, 20 min; active compounds read high; 1 = untreated enzyme, 0 = substrate-free blank. 190,000 tested, 0.34% active. AID 1216. P34949;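 active = activation factor of 2 or more at 20 µM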
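Test system: human phosphomannose isomerase with PGI, G6PDH, diaphorase coupling enzymes; Amount: PMI at 15 ng/mL final; Reagent: Mannose-6-phosphate 1.0 mM (near-saturating) plus 0.22 mM NADP+; Timing: 20 min, room temperature; Technique: resorufin fluorescence at Ex 544/Em 590 nm; Dosing: 20 µM single dose.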
m-calpain inh – calpain II (pig) inhibition. purified calpain II, fluorogenic peptide substrate, 30 min. inhibition, % at 16 µM. 220,000 tested, 0.37% active. AID 1236;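 active = inhibition above about 50%, limit read from the data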
WT yeast gro inh – growth inhibition of WT yeast, mitochondrial fusion screen | mitochondrial fusion phenotypic screen, WT strain | inhibition, % at 10 µM | 190,000 tested, 2.1% active | AID 1362; in the data active = inhibition above about 58%; tested in S. cerevisiae
* hit, by the source's call; i = inactive; nt = not tested or not shown.

SMILES	Lmaj promast	PMI act	Rad51 HR inh	PMI act satM6P	m-calpain inh	WT yeast gro inh
CCN(CC(O)CON=C1c2ccccc2-c2ccccc21)S(=O)(=O)c1ccc(Cl)cc1 (centres undefined)	100*	0.9	0	1	32	7
CCCN1CCN(C(=O)Cn2cnc3ccc(S(=O)(=O)N4CCC(C)CC4)cc3c2=O)CC1	93*	1	-11	1	-11	-5
Cc1cc(SCC(=O)OCC(=O)NCC2CCCO2)c(C)cc1Br (centres undefined)	-8	1	2	1.1	-6	3
CN(CC(=O)N1CCN(c2cccc(Cl)c2)CC1)S(=O)(=O)c1cnc[nH]1	-2	1	nt	1	-8	1
O=C(OCCN1CCCCC1)c1ccccc1Cl	1	1.1	-2	1.1	-7	-26
CCOC(=O)/C=C1\Nc2ccccc2OC1=O	64*	0.9	-9	0.9	2	49
CSc1nnc(-c2ccc(C(F)(F)F)nc2C)o1	nt	nt	11	nt	17	nt
CC(C)Oc1cccc(C(=O)C2CCCN(Cc3ccc4nonc4c3)C2)c1 (centres undefined)	83*	0.9	nt	0.9	13	30
CCN(CC)c1c([N+](=O)[O-])c(=O)n(CC)c2ccccc12	nt	nt	3	nt	-5	nt
O=C(CN(C(=O)Cn1nnc(-c2cccs2)n1)c1ccc2c(c1)OCCO2)NCc1ccccc1	95*	0.9	-5	1	14	1
O=C(c1cc2ccc([N+](=O)[O-])cc2oc1=O)N1CCOCC1	-6	1	nt	1	-12	-5
CCc1ccccc1NC(=S)N(CCN1CCOCC1)Cc1ccccc1F	8	0.9	2	0.9	27	22
O=C(NCc1ccccc1Cl)C1CCN(c2cnccn2)CC1	8	1	-1	0.7	-24	-7
COc1cc(N2CCCC2)c(OC)cc1/C=C1/NC(=S)NC1=O	96*	1.1	-95	0.7	40	7
CCCCC(=O)OCC(=O)c1[nH]c(C)c(C(C)=O)c1C	-9	1.2	-2	1.1	89*	-3
O=C(O)C1C2C=CC(C2)C1C(=O)NCc1cccs1 (centres undefined)	-4	1	-19	1	10	5
CCN(c1cccc(C(F)(F)F)c1)S(=O)(=O)c1ccc2c(c1)CCN2C(C)=O	60*	0.9	2	0.9	-21	-13
O=C(/C=C/c1ccccc1Cl)NC(=S)Nc1ccccc1C(=O)NC1CCCCC1	98*	1	nt	1.1	22	15
COc1cccc(C(=O)N(Cc2nc(-c3ccc(C)cc3)no2)C(C)C)c1	5	0.8	7	0.8	0	10
Clc1ccc(-c2n[nH]c3c2CCC3)c(Cl)c1	-1	0.9	0	0.9	2	68*
COc1ccc(OC)c(NC(=O)CCCN2C(=S)NC(C)(C)CC2C)c1 (centres undefined)	70*	1	4	0.9	-3	-5
O=C(Nc1ccc(Cl)cn1)C1CCCN1S(=O)(=O)c1cccc2ccccc12 (centres undefined)	1	0.9	-4	1	30	8
Cc1cc(C)n2nc(C(=O)OCC(=O)c3c[nH]c4ccccc34)nc2n1	-6	1.1	3	1	16	0
Cc1cc(OCCOCCN(C)CCO)cc(C)c1Cl	95*	0.9	-3	1	-17	5
CCCN1CNC(=S)N(CC2CCCO2)C1 (centres undefined)	16	1.2	-1	1.1	6	-4
SMILES	Lmaj promast	PMI act	Rad51 HR inh	PMI act satM6P	m-calpain inh	WT yeast gro inh
COc1ccc(/C=C(\C#N)C(=O)NCc2cccs2)cc1OC	8	0.9	1	1	-4	-8
COc1ccc(CC2(CO)CCN(Cc3cnc(-c4ccccc4C)nc3)CC2)cc1	-5	nt	-5	nt	-35	-5
Cc1ccc2[nH]c(=O)c(C3C(C#N)=C(N)Oc4c3ccc3cccnc43)cc2c1 (centres undefined)	96*	0.9	0	0.8	-36	6
OCC1(CCOc2ccccc2)CCN(Cc2ccc3cccc(F)c3n2)CC1	82*	0.9	-154	1	-4	-2
COc1cccc(C2C3=C(N=c4s/c(=C\c5ccccc5O)c(=O)n42)c2ccccc2CC3)c1OC (centres undefined)	13	1	2	1.1	-35	10
COC(=O)c1cccc(S(=O)(=O)N2CCCC2)c1	-2	1.1	3	1	-2	-10
c1ccc(C(c2ccccc2)c2noc(CN3CCN(CC4CC4)CC3)n2)cc1	55*	1	3	1.1	-28	-8
COc1ccc(-n2c(=S)[nH]c3ccccc32)cc1	53*	1.3	-10	1.5	28	-3
O=C(N=Nc1c(O)n(C2OC(=O)c3ccccc32)c2ccccc12)c1ccco1 (centres undefined)	nt	nt	-9	nt	-10	nt
COc1ccc(S(=O)(=O)NCc2ccccc2)cc1	-7	1	-3	1	-21	-30
CCCOc1ccc(C(=O)NCC(c2cccs2)N(C)C)cc1 (centres undefined)	-4	1	nt	1.1	25	13
O=C(NCc1ccco1)c1cnn2cccnc12	4	1	1	1	-24	-6
C/C(=C\c1ccccc1)CN1CCN(Cc2ccc(C)o2)C(CCO)C1 (centres undefined)	83*	1	-3	1	25	13
Cc1nn(S(=O)(=O)c2ccc(Cl)cc2)c(C)c1Sc1ccc([N+](=O)[O-])cc1	82*	1	6	1	16	-6
C=C1c2ccccc2NC(=O)N1c1ccc(C)cc1	-3	1.7	6	2.1*	-15	1
Oc1cccc2ccc(Nc3ccccn3)nc12	100*	0.5	-3	0.5	-8	-13
COc1ccc(/C=C2\NC(=O)C(C=NCc3ccccc3)=C2O)cc1	58*	1	0	0.9	-13	-3
CCC(C)Sc1nc2c(c(=O)n1C)SC(C)C2 (centres undefined)	-2	1	2	0.9	0	61*
CC1Oc2ccccc2C=C1/C=N/NC(=O)c1ccccc1O (centres undefined)	-15	1	9	1.1	-17	71*
CCCN(CCO)Cc1cccc(Oc2ccccc2)c1	97*	1	0	1.1	8	-2
O=C(c1cc2c(F)cccc2s1)N1CCCC1	10	1	-3	1	2	-17
CCc1c(C)nc2ccc(Br)cc2c1SCCC#N	9	1.1	-17	1.1	2	12
COc1ccc(C2CC(=O)N3C(=C2C#N)SCC3(O)c2ccccc2)cc1 (centres undefined)	49	0.9	1	0.7	8	4
CC1CCCC(CC(=O)O)(CC(=O)O)C1 (centres undefined)	nt	nt	-1	nt	10	nt
CC(C)Cc1nc2c(nnn2Cc2ccccc2F)c(=O)[nH]1	nt	nt	nt	nt	2	nt
Brc1cccc(CNCCCN2CCOCC2)c1	22	1.2	29	1.2	-3	1
